Reference: ChEMBL document CHEMBL1123173, “Synthesis and antiherpes virus activity of phosphate and phosphonate derivatives of 9-[(1,3-dihydroxy-2-propoxy)methyl]guanine” (1986)
Calls of active or inactive are those of the source. No cut-off for these calls is given here.

How the values were obtained:
Mus musculus [1] = experiment: Effect of subcutaneous treatment with compound on HSV-2 induced mortality in mice at 15 mg/kg dose; assay type: functional
Outline: (§1)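 Female Swiss-Webster mice, about 20 g, challenged intraperitoneally with 5×10^4 PFU of HSV-2 strain G (about ten LD50). Subcutaneous dosing once daily for 4 days, beginning 24 h after infection, with a saline control group. 15 mice per group. Survivor numbers were compared by Fisher exact test and mean survival time (± SD) by Mann-Whitney U test. NS means p > 0.05.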

Mus musculus [2] = experiment: Effect of subcutaneous treatment with compound on HSV-2 induced mortality in mice at 30 mg/kg dose; assay type: functional; outline: as §1
Mus musculus [3] = experiment: (§2) Effect of subcutaneous treatment with compound on HSV-2 induced mortality in mice at 5 mg/kg dose; NS=Not significant; assay type: functional, organism-based; parameters: dose 5 mg/kg
Outline: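 Female Swiss-Webster mice (ca. 20 g) infected intraperitoneally with 5×10^4 PFU HSV-2 strain G (about ten 50% lethal doses). Subcutaneous dosing once daily for 4 days, starting 24 h postinfection; saline controls. Survivors/total recorded, Fisher exact test for survival; mean survival time (± standard deviation) compared by Mann-Whitney U test.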

Mus musculus [4] = experiment: Effect of subcutaneous treatment with compound on HSV-2 induced mortality in mice at 15 mg/kg dose; NS=Not significant; assay type: functional, organism-based; parameters: dose 15 mg/kg; outline: as §1
Mus musculus [5] = experiment: Effect of subcutaneous treatment with compound on HSV-2 induced mortality in mice at 30 mg/kg dose; NS=Not significant; assay type: functional, organism-based; parameters: dose 30 mg/kg; outline: as §1
Mus musculus [6] = experiment: as §2; assay type: functional, organism-based; parameters: dose 5 mg/kg; outline: as §1; remark: listed apart in the source
Mus musculus [7] = experiment: Effect of subcutaneous treatment with compound on HSV-2 induced mortality in mice at 15 mg/kg dose; 0/15; assay type: functional; outline: as §1
Mus musculus [8] = experiment: Effect of subcutaneous treatment with compound on HSV-2 induced mortality in mice at 30 mg/kg dose; 2/15; assay type: functional; outline: as §1
Mus musculus [9] = experiment: Effect of subcutaneous treatment with compound on HSV-2 induced mortality in mice at 5 mg/kg dose; 2/15; assay type: functional; outline: as §1
Vero [10] = experiment: In vitro antiviral activity was measured against HSV-1 (F delta 305) in Vero cells; assay type: functional; settings: Chlorocebus sabaeus, read-out: ID50 (the source's name)
Vero [11] = experiment: In vitro antiviral activity was measured against HSV-2(G) in Vero cells; assay type: functional; settings: Chlorocebus sabaeus, read-out: ID50 (the source's name)
Vero [12] = experiment: In vitro antiviral activity was measured against HSV-1(F) in Vero cells; assay type: functional; settings: Chlorocebus sabaeus, read-out: ID50 (the source's name)
MRC5 = experiment: In vitro antiviral activity was measured against HCMV(AD-169) in MRC5 cells; assay type: functional; settings: Homo sapiens, read-out: ID50 (the source's name)
Mus musculus [13] = experiment: Effect of oral treatment with compound on HSV-2 induced mortality in mice at 10 mg/kg dose; assay type: functional
Outline: (§3)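 Female Swiss-Webster mice, about 20 g, infected intraperitoneally with 5×10^4 PFU of HSV-2 strain G (about ten LD50). Oral dosing once every 24 h for 4 days, starting 24 h post-infection, with a saline-treated control group. Groups of 19–20 mice. Survivors were scored and compared by Fisher exact test. Mean survival time (days ± SD) was compared by Mann-Whitney U test. NS means p > 0.05.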

Mus musculus [14] = experiment: (§4) Effect of oral treatment with compound on HSV-2 induced mortality in mice at 5 mg/kg dose; NS=Not significant; assay type: functional, organism-based; parameters: dose 5 mg/kg
Outline: (§5)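 Female Swiss-Webster mice (ca. 20 g) infected intraperitoneally with 5×10^4 PFU HSV-2 strain G (about ten 50% lethal doses). Oral dosing once every 24 h for 4 days, starting 24 h postinfection; saline controls. Survivors/total recorded, survivor increase tested by Fisher exact test; mean survival time (days ± standard deviation) compared by Mann-Whitney U test.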

Mus musculus [15] = experiment: Effect of on mean survival time upon oral treatment on HSV-2 induced mortality in mice at 10 mg/kg dose; assay type: functional; outline: as §3
Mus musculus [16] = experiment: Effect of on mean survival time upon oral treatment on HSV-2 induced mortality in mice at 20 mg/kg dose; assay type: functional; outline: as §3
Mus musculus [17] = experiment: Effect of on mean survival time upon oral treatment on HSV-2 induced mortality in mice at 5 mg/kg dose; assay type: functional; outline: as §3
Mus musculus [18] = experiment: Effect of oral treatment with compound on HSV-2 induced mortality in mice at 5 mg/kg dose; assay type: functional; outline: as §3
Mus musculus [19] = experiment: (§6) Effect of oral treatment with compound on HSV-2 induced mortality in mice at 10 mg/kg dose; NS=Not significant; assay type: functional, organism-based; parameters: dose 10 mg/kg; outline: as §3
Mus musculus [20] = experiment: Effect of oral treatment with compound on HSV-2 induced mortality in mice at 20 mg/kg dose; assay type: functional; outline: as §3
Mus musculus [21] = experiment: (§7) Effect of oral treatment with compound on HSV-2 induced mortality in mice at 20 mg/kg dose; NS=Not significant; assay type: functional, organism-based; parameters: dose 20 mg/kg; outline: as §3
Mus musculus [22] = experiment: as §4; assay type: functional, organism-based; parameters: dose 5 mg/kg; outline: as §3; remark: listed apart in the source
Mus musculus [23] = experiment: Effect of oral treatment with compound on HSV-2 induced mortality in mice at 10 mg/kg dose; 4/20; assay type: functional; outline: as §3
Mus musculus [24] = experiment: Effect of oral treatment with compound on HSV-2 induced mortality in mice at 20 mg/kg dose; 6/20; assay type: functional; outline: as §3
Vero [25] = experiment: In vitro anticellular activity was measured against vero cells; assay type: functional; settings: Chlorocebus sabaeus, read-out: ID50 (the source's name)
Outline: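 Cell proliferation assay in uninfected Vero cells.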

Vero [26] = experiment: In vitro antiviral activity was measured against HSV-1 (MP-PAA/DHPG) in Vero cells; assay type: functional; settings: Chlorocebus sabaeus, read-out: ID50 (the source's name)
Mus musculus [27] = experiment: Effect of oral treatment with compound on HSV-2 induced mortality in mice at 5 mg/kg dose; 1/19; assay type: functional; outline: as §3
Mus musculus [28] = experiment: Effect of oral treatment with compound on HSV-2 induced mortality in mice at 20 mg/kg dose; 12/20; assay type: functional; outline: as §3
Mus musculus [29] = experiment: Effect of oral treatment with compound on HSV-2 induced mortality in mice at 10 mg/kg dose; 2/20; assay type: functional; outline: as §3
Mus musculus [30] = experiment: as §6; assay type: functional, organism-based; parameters: dose 10 mg/kg; outline: as §5; remark: listed apart in the source
Mus musculus [31] = experiment: Effect of oral treatment with compound on HSV-2 induced mortality in mice at 5 mg/kg dose; 8/20; assay type: functional; outline: as §3
Mus musculus [32] = experiment: Effect of oral treatment with compound on HSV-2 induced mortality in mice at 10 mg/kg dose; 3/20; assay type: functional; outline: as §3
Mus musculus [33] = experiment: Effect of oral treatment with compound on HSV-2 induced mortality in mice at 20 mg/kg dose; 10/20; assay type: functional; outline: as §3
Mus musculus [34] = experiment: as §7; assay type: functional, organism-based; parameters: dose 20 mg/kg; outline: as §5; remark: listed apart in the source
Mus musculus [35] = experiment: Effect of oral treatment with compound on HSV-2 induced mortality in mice at 5 mg/kg dose; 3/20; assay type: functional; outline: as §3
Mus musculus [36] = experiment: Effect of oral treatment with compound on HSV-2 induced mortality in mice at 10 mg/kg dose; 0/20; assay type: functional; outline: as §3
Mus musculus [37] = experiment: Effect of oral treatment with compound on HSV-2 induced mortality in mice at 20 mg/kg dose; 3/20; assay type: functional; outline: as §3
Mus musculus [38] = experiment: Effect of subcutaneous treatment with compound on HSV-2 induced mortality in mice at 1.5 mg/kg dose; 8/15; assay type: functional; outline: as §1
Mus musculus [39] = experiment: Effect of oral treatment with compound on HSV-2 induced mortality in mice at 5 mg/kg dose; 0/19; assay type: functional; outline: as §3
Mus musculus [40] = experiment: Effect of subcutaneous treatment with compound on HSV-2 induced mortality in mice at 1.5 mg/kg dose; assay type: functional; outline: as §1
Mus musculus [41] = experiment: Effect of subcutaneous treatment with compound on HSV-2 induced mortality in mice at 5 mg/kg dose; assay type: functional; outline: as §1
Mus musculus [42] = experiment: Effect of subcutaneous treatment with compound on HSV-2 induced mortality in mice at 15 mg/kg dose; 15/15; assay type: functional; outline: as §1
Mus musculus [43] = experiment: Effect of subcutaneous treatment with compound on HSV-2 induced mortality in mice at 5 mg/kg dose; 10/15; assay type: functional; outline: as §1
Mus musculus [44] = experiment: Effect of oral treatment with compound on HSV-2 induced mortality in mice at 10 mg/kg dose; 6/20; assay type: functional; outline: as §3
Mus musculus [45] = experiment: Effect of oral treatment with compound on HSV-2 induced mortality in mice at 20 mg/kg dose; 11/20; assay type: functional; outline: as §3

SMILES | IC50 (Vero [10]) [µM] | IC50 (Vero [11]) [µM] | IC50 (Vero [12]) [µM] | IC50 (MRC5) [µM] | MST increase (Mus musculus [13]) | MST increase (Mus musculus [14]) | MST (Mus musculus [15]) [days] | MST (Mus musculus [16]) [days] | MST (Mus musculus [17]) [days] | Survivor increase (Mus musculus [19]) | p-value for mean survival time increase (Mus musculus [20]) | Survivor increase (Mus musculus [22]) | IC50 (Vero [25]) [µM] | IC50 (Vero [26]) [µM] | Survivor increase (Mus musculus [20]) | other results
Nc1nc(N)c2ncn(COC3COP(=O)(O)OC3)c2n1 (stereo not drawn) | 80 | > 100 | 125 | – | – | – | – | – | – | – | – | – | – | – | – | MST increase (Mus musculus [1]): 0.025; MST increase (Mus musculus [2]): 0.01; MST increase (Mus musculus [3]): inactive; Survivor increase (Mus musculus [4]): inactive; Survivor increase (Mus musculus [5]): inactive; Survivor increase (Mus musculus [6]): inactive; Survivors (Mus musculus [7]): 0; Survivors (Mus musculus [8]): 2; Survivors (Mus musculus [9]): 2
Nc1nc(O)c2ncn(COC(COP(=O)(O)O)COP(=O)(O)O)c2n1 | 13 | 5 | 0.4 | 8 | <0.05 | inactive | 10.8 | 10.6 | 9.6 | inactive | <0.02 | inactive | 800 | > 200 | – | Survivors (Mus musculus [18]): 8; Survivor increase (Mus musculus [21]): inactive; Survivors (Mus musculus [23]): 4; Survivors (Mus musculus [24]): 6
Nc1nc(O)c2ncn(COC(CO)COP(=O)(O)O)c2n1 (stereo not drawn) | 6 | 1.7 | 0.2 | 12 | <0.01 | inactive | 11.3 | 10.5 | 10 | inactive | <0.001 | inactive | 700 | > 200 | 0.002 | Survivors (Mus musculus [27]): 1; Survivors (Mus musculus [28]): 12; Survivors (Mus musculus [29]): 2
Nc1nc2c(ncn2COC2COP(=O)(O)OC2)c(=O)[nH]1 (stereo not drawn) | 0.5 | 6 | 2 | 6 | – | inactive | 10.6 | 11.6 | 10.4 | inactive | <0.01 | inactive | 40 | 7 | 0.01 | MST increase (Mus musculus [30]): inactive; Survivors (Mus musculus [31]): 8; Survivors (Mus musculus [32]): 3; Survivors (Mus musculus [33]): 10
Nc1ncnc2c1ncn2COC1COP(=O)(O)OC1 (stereo not drawn) | – | > 1000 | 600 | – | – | – | – | – | – | – | – | – | – | – | – | –
Nc1nc(O)c2ncn(COC(CO)CCP(=O)(O)O)c2n1 (stereo not drawn) | 50 | > 100 | 28 | 10 | – | inactive | 8.3 | 8.3 | 8.2 | inactive | – | inactive | > 1000 | > 200 | – | MST increase (Mus musculus [30]): inactive; MST increase (Mus musculus [34]): inactive; Survivors (Mus musculus [35]): 3; Survivor increase (Mus musculus [21]): inactive; Survivors (Mus musculus [36]): 0; Survivors (Mus musculus [37]): 3
Nc1nc2c(ncn2COC(CO)CO)c(=O)[nH]1 [GANCICLOVIR] | 10 | 1.6 | 0.2 | 5 | <0.025 | – | 10.9 | 11.9 | – | inactive | <0.01 | inactive | 450 | 125 | 0.005 | MST increase (Mus musculus [1]): <0.001; Survivor increase (Mus musculus [1]): <0.001; MST (Mus musculus [17]; 5 mg/kg): 11.3 days; Survivors (Mus musculus [38]): 8; MST increase (Mus musculus [18]): <0.01; Survivors (Mus musculus [39]): 0; MST increase (Mus musculus [40]): <0.001; Survivor increase (Mus musculus [40]): 0.01; MST increase (Mus musculus [41]): <0.001; Survivor increase (Mus musculus [41]): <0.001; Survivors (Mus musculus [42]): 15; Survivors (Mus musculus [43]): 10; Survivors (Mus musculus [44]): 6; Survivors (Mus musculus [45]): 11
